Experimental data as given in ChEMBL document CHEMBL5620421, “2,6-Disubstituted 7-(naphthalen-2-ylmethyl)-7H-purines as a new class of potent antitubercular agents inhibiting DprE1” (Eur J Med Chem, 2023).

Assays:
Type in all cases: functional
Conditions in all cases: time 14-21 day
[1] = test system: Mycobacterium tuberculosis; experiment: (§1) Antimycobacterial activity against isoniazid/ethambutol/rifampin/streptomycin/amikacin/gentamicin/clofazimine/ofloxacin resistant MDR/XDR clinical isolate Mycobacterium tuberculosis PRAHA 4 assessed as inhibition of mycobacterial growth measured after 14 to 21 days of incubation by Sulas semisynthetic medium based assay
How it was run: (§2)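 Clinical MDR/XDR M. tuberculosis isolates were tested by the Sula's semisynthetic medium micromethod. Compounds in DMSO at 1000 to 0.5 μmol/L, in twofold-type steps. Incubation at 37 °C, read at 14 and 21 days. MIC99 is the lowest concentration inhibiting >99% of growth. Drug resistance or susceptibility of each isolate is to amikacin, clofazimine, gentamicin, ofloxacin, streptomycin and the others listed.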

[2] = test system: Mycobacterium tuberculosis; experiment: as §1, with “PRAHA 131” for “PRAHA 4”; how it was run: as §2
[3] = test system: Mycobacterium tuberculosis; experiment: as §1, with “9449/2007” for “PRAHA 4”; how it was run: as §2
[4] = test system: Mycobacterium tuberculosis; experiment: as §1, with “8666/2010” for “PRAHA 4”; how it was run: as §2
[5] = test system: Mycobacterium tuberculosis; experiment: as §1, with “7357/1998” for “PRAHA 4”; how it was run: as §2
[6] = test system: Mycobacterium tuberculosis; experiment: as §1, with “PRAHA 1” for “PRAHA 4”; how it was run: as §2
[7] = test system: Mycobacterium tuberculosis; experiment: as §1, with “234/2005” for “PRAHA 4”; how it was run: as §2

Row | Compound | MIC99 [1] [µM] | MIC99 [2] [µM] | MIC99 [3] [µM] | MIC99 [4] [µM] | MIC99 [5] [µM] | MIC99 [6] [µM] | MIC99 [7] [µM]
1 | CC1COc2c(N3CCN(C)CC3)c(F)cc3c(=O)c(C(=O)O)cn1c23 (stereo not given) [OFLOXACIN] | > 16 | – | – | – | – | – | –
2 | GENTAMICIN | – | > 8 | – | – | – | – | –
3 | NCC[C@H](O)C(=O)N[C@@H]1C[C@H](N)[C@@H](O[C@H]2O[C@H](CN)[C@@H](O)[C@H](O)[C@H]2O)[C@H](O)[C@H]1O[C@H]1O[C@H](CO)[C@@H](O)[C@H](N)[C@H]1O [AMIKACIN] | – | > 32 | – | – | – | – | –
4 | CN[C@@H]1[C@H](O[C@H]2[C@H](O[C@H]3[C@H](O)[C@@H](O)[C@H](N=C(N)N)[C@@H](O)[C@@H]3N=C(N)N)O[C@@H](C)[C@]2(O)C=O)O[C@@H](CO)[C@H](O)[C@H]1O [STREPTOMYCIN] | > 32 | > 32 | > 32 | > 32 | > 32 | – | –
5 | CO[C@H]1/C=C/O[C@@]2(C)Oc3c(C)c(O)c4c(O)c(c(/C=N/N5CCN(C)CC5)c(O)c4c3C2=O)NC(=O)/C(C)=C\C=C\[C@H](C)[C@H](O)[C@@H](C)[C@@H](O)[C@@H](C)[C@H](OC(C)=O)[C@@H]1C [RIFAMPIN] | > 8 | > 8 | > 8 | > 8 | > 8 | > 8 | > 8
